# MEKK2mut PB1 HTS: signal of MEK5 binding to mutant human MEKK2 PB1 domain; bead flow cytometry, Alexa488-MEK5 binding to MEKK2 mutant; percent response, % at 10 µM; 290,000 compounds, 0.35% hits; AID 1530; in the data active = percent response above about 24%, passing the limit was not always enough
# GSK3 alpha inh: inhibitors of human GSK-3 alpha kinase; P49840; ADP-Glo luminescence, 60 min; inhibition, % at 10 µM; 320,000 compounds, 0.1% hits; AID 2650;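 active = more than half of replicates show inhibition above 20%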;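 note: GST-tagged GSK-3 alpha with peptide substrate and 25 µM ATP; 0% = DMSO neutral wells and 100% = GW8510 positive control wells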
# Target sequence (P49840 whole entry, looked up): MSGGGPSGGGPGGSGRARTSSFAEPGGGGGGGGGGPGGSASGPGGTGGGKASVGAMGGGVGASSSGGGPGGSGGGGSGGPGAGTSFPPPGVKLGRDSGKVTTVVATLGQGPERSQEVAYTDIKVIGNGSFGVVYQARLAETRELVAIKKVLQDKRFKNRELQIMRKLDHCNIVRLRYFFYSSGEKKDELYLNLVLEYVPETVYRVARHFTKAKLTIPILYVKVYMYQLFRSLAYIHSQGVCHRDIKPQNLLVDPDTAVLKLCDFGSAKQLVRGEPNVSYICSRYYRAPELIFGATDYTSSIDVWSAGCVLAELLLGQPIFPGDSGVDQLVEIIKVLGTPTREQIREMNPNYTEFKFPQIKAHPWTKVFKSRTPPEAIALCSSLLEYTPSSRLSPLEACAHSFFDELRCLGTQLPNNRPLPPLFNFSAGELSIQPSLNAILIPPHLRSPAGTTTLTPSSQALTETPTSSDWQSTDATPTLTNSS
# MEKK2 WT-MEK5: raises or lowers MEK5 binding to wildtype human MEKK2 PB1 domain; Q9Y2U5; bead flow cytometry, Alexa488-MEK5 binding to MEKK2 WT; actives lie on both sides; binding response (% of control), % at 10 µM; 290,000 compounds, 1.1% hits; in the data active = binding response below about 67% or above about 130%
# MEKK3 PB1 HTS: modulators (inhibitors or enhancers) of MEK5 binding to human MEKK3 PB1 domain; 290,000 compounds, 1.4% hits; binding response (% of control), % at 10 µM; bead-based flow cytometry, Alexa488-MEK5 binding to MEKK3; actives lie on both sides; 0 = blocked by unlabeled MEK5, 100 = vehicle; AID 1529; Q99759;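 active = binding response more than 3 SD above or below the average of its plate-row segment, actives on both sides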;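 note: Alexa488 bead fluorescence after subtracting the streptavidin-only scavenger bead signal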
# STK33 inh: human STK33 kinase inhibition. inhibition, % at 10 µM. purified STK33, MBP phosphorylation, ADP-Glo luminescence. Q9BYT3. 320,000 compounds, 0.073% hits;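 active = inhibition at or above 25%, using the most active replicate where run in duplicate; inactive = inhibition below 25%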
# GSK3B inh: blocks human GSK3beta kinase activity; AID 2097; GST-GSK3beta kinase, ADP-Glo luminescence, 60 min; active compounds read low; P49841; activity score (negative = inhibition), % at 10 µM; 300,000 compounds, 0.038% hits;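 active = more than half of replicate wells score below -50%, meaning over 50% inhibition versus plate controls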;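 note: 0% = median DMSO wells and -100% = median GW8510 positive control wells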
#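 Assay system: GST-fused GSK3beta enzyme, cell-free / Medium: Tris pH 7.5 buffer with MgCl2, DTT, BSA, heparin / Also added: peptide substrate plus 25 µM ATP (final) / Compound: 10 µM single point / Timing: kinase reaction with compound 60 min at room temperature / Detection: ADP-Glo luminescence / Benchmarks: DMSO neutral wells and GW8510 at 20 µM as positive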
# Starred values were filed as active, the others as inactive; . = no result given; [ ] = another dose, or the depositor's remark. Compounds with a hit are over-represented: about 2.1% of the library has one in this group of screens.
SMILES,MEKK2mut PB1 HTS,GSK3 alpha inh,MEKK2 WT-MEK5,MEKK3 PB1 HTS,STK33 inh,GSK3B inh
CN1Cc2sc(NC(=S)NC(=O)c3ccccc3)c(C#N)c2CC1(C)C,11,1,-14*,93,-1,1
CCOC(=O)c1[nH]c(C)c(C(=O)OCC(=O)N2CCc3ccccc32)c1C,4,-3,107,110,0,.
CC(=O)Nc1c(C)cc(OCC(=O)O)cc1C,-8,-2,99,96,-1,2
CC(C)c1ccccc1OCC(=O)Nc1ccccc1C(=O)N1CCOCC1,6,-1,101,104,1,0
CCCN1C(=O)/C(=C/c2ccc(C)s2)SC1=Nc1ccc(OC)cc1,-3,-3,100,102,-3,-1
CSc1ccccc1NC(=O)CN(C)C(=O)COc1ncnc2ccccc12,.,-2,.,.,-2,.
Cc1ccc(S(=O)(=O)N2CCC(C(=O)NCCCN3CCCC3=O)CC2)cc1,.,-4,.,.,-2,.
CCCCCCCCCCCCCCCC[N+](C)(C)CCN(Cc1ccc(OC)cc1)c1ncccn1,.,23,.,.,43*,.
CCS(=O)(=O)Nc1cccc(C2=NN(S(C)(=O)=O)C(c3cccs3)C2)c1 (stereo not given),.,-12,.,12*[inhibitor],1,0
Cn1nnnc1SCC(=O)NC1CCCCC1,-9,0,94,89,0,-3
Cn1c(CCN2CCCCC2)nc2cc(NC(=O)COc3ccc([N+](=O)[O-])cc3)ccc21,3,2,108,97,1,0
CCN(CC)CCOc1ncnc2c1oc1ccccc12,1,0,102,101,0,2
Fc1ccc(CSc2nnc(-c3ccncc3)o2)cc1,-16,13,98,98,1,-54*
CCSc1nc(N2CCOCC2)c2c(c1C#N)CCCC2,-6,6,98,97,31*,-17
CN(Cc1c(C(=O)N/N=C/c2ccc(O)cc2)nnn1-c1nonc1N)C1CCCCC1,-1,60*,99,101,-1,0
Cc1cccc2c1-c1sc(C(=O)NCCCN3CCCC(C)C3)cc1CO2 (stereo not given),24*,2,171*,105,1,-1
CCn1cc(CN2CCCC(C(=O)Nc3cccc(-c4cc5ccccc5[nH]4)c3)C2)cn1 (stereo not given),22,-1,147*,103,0,1
COc1ccccc1C(C)Nc1nc(-c2cccnc2)nc2ccccc12 (stereo not given),6,2,104,100,2,-1
CCCN(CCC)Cc1c(C(=O)N/N=C/c2ccncc2)nnn1-c1nonc1N,13,74*,103,105,0,-45
N#C/C(=C\c1cn(CCOc2ccccc2)c2ccccc12)C(=O)NCc1ccco1,-1,-2,93,100,3,1
CCCOc1ccc(C(=O)CCC(=O)OCC(=O)Nc2ccc(OCC)cc2)cc1,3,0,108,97,0,-4
COc1ccc(CCNCc2ccc(OCc3ccccc3)cc2)cc1,13,-2,136*,104,0,1
CC(C)CCNc1nc(N)c([N+](=O)[O-])c(NCC2CCCO2)n1 (stereo not given),-3,73*,98,98,4,-42
CN(C(=O)c1c(Br)cnn1C)C12CC3CC(CC(C3)C1)C2,0,.,109,144*,.,.
COc1ccc(CNC(=O)COC(=O)c2ccc(C)c(S(=O)(=O)N3CCOCC3)c2)cc1,.,-2,.,.,0,.
SMILES,MEKK2mut PB1 HTS,GSK3 alpha inh,MEKK2 WT-MEK5,MEKK3 PB1 HTS,STK33 inh,GSK3B inh
COCCCNc1nc(N)c([N+](=O)[O-])c(NC2CCCCC2)n1,7,60*,107,105,2,-22
Nc1nc(NCCO)nc(NCC2CCCO2)c1[N+](=O)[O-] (stereo not given),-1,80*,101,85,2,1
CN(C)CCCN(C(=O)c1ccc(S(=O)(=O)N2CCc3ccccc32)cc1)c1nc2c(Cl)cccc2s1,58*,1,257*,109,0,1
COc1ccc(S(=O)(=O)Nc2cccc3c2O[C@H](CN(C)S(=O)(=O)c2cn(C)cn2)[C@@H](C)CN([C@H](C)CO)C3=O)cc1,.,-2,.,.,-1,.
COc1ccc2occ(C(=O)c3coc4ccc(O)c(CN(C)C)c34)c2c1,-2,85*,104,99,4,-68*
CCOc1cccc2sc(N(CCCN(C)C)C(=O)c3ccc(S(=O)(=O)N(C)Cc4ccccc4)cc3)nc12,62*,-1,233*,111,1,1
Cc1c(C#N)c(O)[nH]c(=O)c1N=Nc1ccc(S(N)(=O)=O)cc1,-4,79*,96,99,0,-76*
CN1CCc2c(n(CC(O)CNCc3ccccc3)c3ccccc23)C1=O (stereo not given),-4,-2,114,114,-1,-2
Cc1ccc(Nc2nnc(C)c3ccccc23)c(C)c1,.,-3,.,.,-1,-5
Cc1ccc(-c2c(C(=O)N/N=C/c3cccc(Cl)c3)nnn2-c2nonc2N)cc1,-1,-1,135*,112,-1,2
CCCN(CCC)Cc1c(C(=O)N/N=C/C(C)=C\c2ccco2)nnn1-c1nonc1N,-8,-3,89,96,0,1
O=c1cc(-c2ccccc2Cl)oc2c([N+](=O)[O-])c(O)cc(O)c12,-3,39,91,96,2,-53*
Cc1nn(C(C)C)c(C)c1CN1CCC(C(=O)Nc2cccc(-c3cccc(F)c3)c2)CC1,9,3,135*,99,0,0
Cc1cc(Nc2ccc(Cl)cc2)n2ncnc2n1,3,-2,104,104,-1,3
CCOc1ccc(N(CC(=O)Nc2ccc(C)c(C)c2)S(=O)(=O)c2c(C)noc2C)cc1,7,-3,134*,112,0,3
Cc1nn(C(C)C(=O)NCCCN2CCCCCC2)c(=O)c2cc3sccc3n12 (stereo not given),15,1,144*,108,1,-5
Brc1cnc2nc(SC/C=C/c3ccccc3)[nH]c2c1,-1,1,94,99,-1,2

# Screening data from PubChem.
